Consider twelve compounds from ChEMBL document CHEMBL1125872, “Antiulcer agents. 5. Inhibition of gastric H+/K(+)-ATPase by substituted imidazo[1,2-a]pyridines and related analogues and its implication in modeling the high affinity potassium ion binding site of the gastric proton pump enzyme” (J Med Chem, 1991).

Series [1] in a line: pKa value of the compound. The series is classed as physicochemical.
Series [2] is described as follows: Compound was evaluated for the ability to inhibit purified H+/K+ -ATPase at pH 7.4, by using gastric membrane vesicles prepared from hog stomach. The series is classed as functional, tissue-based, Sus scrofa. In outline: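 Lyophilized, K+-permeable hog gastric membrane vesicles (10 μg) preincubated with inhibitor 30 min at 37 °C in 2 mM Pipes-Tris pH 7.4 with 10 mM KCl. Reaction started with 2 mM ATP/2 mM MgCl2. Read-out is inorganic phosphate release. K+-stimulated activity = total minus basal Mg2+ activity. Inhibitors added from methanol, final 1%. IC50 = 50% inhibition.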

Series [3] can be described thus: Compound was evaluated for the ability to inhibit H+/K+ -ATPase formation in rabbit gastric glands. The format is functional, tissue-based, Oryctolagus cuniculus, Stomach. In outline: (§1)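 Isolated rabbit gastric glands (collagenase-digested corpus mucosa, 37 °C ~1 h, rinsed, in respiratory medium pH 7.4). 10 mg wet weight glands incubated in RM with 0.05 μCi [14C]aminopyrine, stimulated with 10^-4 M histamine, 37 °C, 1 h shaking. Acid formation read as aminopyrine uptake. Inhibitors diluted in methanol, final 1%. IC50 = 50% inhibition.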

The species named for a further series is Sus scrofa. Nature of the series: The percent of compound protonated at pH 7.4 in purified H+/K+ -ATPase from hog stomach.
Series [4] in a line: Compound was evaluated for the ability to inhibitH+/K+ -ATPase formation in rabbit gastric glands. The format is functional, tissue-based, Oryctolagus cuniculus, Stomach. In outline: as §1
For a further series, the species on record is Oryctolagus cuniculus. In words: The percent of compound protonated at pH 7.4. The series is classed as functional.
Series [5] can be described thus: Inhibitory activity against histamine-stimulated gastric acid secretion in adult mengrel dogs, with surgically prepared Heidenhain pouches after peroral administration. As to conditions: Canis lupus familiaris, Stomach, po. The format is functional. In outline: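 Heidenhain pouch mongrel dogs under histamine-stimulated acid secretion, oral dosing 2-8 mg/kg. Reduction in acid output taken relative to the untreated control value in the same dog. ED50 by linear regression, with 95% confidence limits.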

Series [6] can be described thus: Inhibitory activity against histamine-stimulated gastric acid secretion in adult mengrel dogs, with surgically prepared Heidenhain pouches after intravenous administration. The format is functional. Particulars: Canis lupus familiaris, Stomach. In short, it runs like this:
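Adult mongrel dogs with surgically prepared Heidenhain pouches, acid secretion stimulated by histamine. Intravenous dosing, 0.1-5 mg/kg. Acid output reduction measured against the non-drug control in the same animal. ED50 from linear regression, with 95% confidence limits.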

The structures appear in SMILES notation. A value given as a limit tells only on which side of the number the result lay.

For orientation: pKa means the negative logarithm of the acid dissociation constant. High values mean a group that holds its proton tightly, low ones a group that gives up its proton readily. Broadly, the ED50 is the dose at which the effect has come halfway, by size or by number of responders. Low readings indicate an effect at a small dose, high ones a need for a large dose.

Regarding `Cc1nc2c(/C=C/Cc3ccccc3)cccn2c1N`, the pKa in series [1] was found to be 6.75. Further, the results for the IC50 in series [2] and in series [3] were 8.6 uM l-1 and 14.1 uM l-1, respectively. Besides, the Protonated in the series listed under Sus scrofa was found to be 18.3%.
Turning to `Cc1nc2c(OCc3ccccc3)nccn2c1N`, the pKa in series [1] came out at 4.6. The IC50 in series [2] was 178 uM l-1; in series [3], 8.08 uM l-1. The Protonated in the series listed under Sus scrofa worked out at 0.158%.
For `Cc1nc2c(CCc3ccccc3)cccn2c1N`, in that order: 7.3, 2.1 uM l-1, 1.46 uM l-1 and 44.3%.
The compound `Cc1nc2c(/C=C\c3ccccc3)cccn2c1C` yielded a pKa in series [1] of 7.2. The IC50 was determined as 28.4 uM l-1 in series [2] and 17.5 uM l-1 in series [4]. The compound further had a Protonated in the series filed under Oryctolagus cuniculus of 38.7%.
Take `Cc1nc2c(CCc3ccccc3)cccn2c1CC#N`: in series [1], the pKa is 6. The values for the IC50 in series [2] and in series [3] were 2 uM l-1 and 0.13 uM l-1, respectively. Also, the ED50 is over 4.4 mg/kg in series [5] and 0.1 mg/kg in series [6]. Moreover, the Protonated in the series listed under Sus scrofa came out at 3.83%.
In series [1], `Cc1nc2c3c(ccn2c1CC#N)CCC(c1ccccc1)O3` (racemic) yielded a pKa of 6. Also, the figures for the IC50 in series [2] and in series [3] were 0.092 uM l-1 and 0.064 uM l-1, respectively. Also, the Protonated in the series filed under Sus scrofa stood at 3.83%.
In series [1], `Cc1nc2c(/C=C/c3ccccc3)cccn2c1C` yielded a pKa of 7.2. Further, the figures for the IC50 in series [2] and in series [4] were 1.68 uM l-1 and 0.99 uM l-1, respectively. The Protonated in the series listed under Oryctolagus cuniculus is 38.7%. Further, the ED50 is 4.8 mg/kg in series [5] and 0.7 mg/kg in series [6].
In series [1], `Cc1nc2c(OCc3ccccc3)cccn2c1N` showed a pKa of 6.81. Besides, the IC50 in series [2] worked out at 0.89 uM l-1; in series [3] it was 0.31 uM l-1. In the series listed under Sus scrofa, this compound displayed a Protonated of 20.4%.
For `Cc1ccn2c(CC#N)c(C)nc2c1OCc1ccccc1`, in that order: 5.67, 13.7 uM l-1, 0.4 uM l-1 and 1.83%.
On to `Cc1nc2c(OCc3ccccc3)cccn2c1CC#N`, for which the pKa in series [1] was 5.5.
As for `Cc1nc2c(C/C=C/c3ccccc3)cccn2c1CC#N`, the pKa in series [1] turned out to be 6. Besides, the IC50 in series [2] came out at 206 uM l-1; in series [3], 442 uM l-1. The compound further returned a Protonated in the series listed under Sus scrofa of 3.83%.
As for `Cc1nc2c(/C=C/Cc3ccccc3)cccn2c1CC#N`, the pKa in series [1] worked out at 5.7. The IC50 in series [2] turned out to be 14 uM l-1; in series [3], 3.8 uM l-1. The same compound yielded a Protonated in the series filed under Sus scrofa of 1.96%.
